Assay results pooled from the literature.
Target: Serine/threonine-protein kinase OSR1 (OXSR1, Homo sapiens, UniProt O95747)

O=C(O)[C@@H]1[C@@H](Cn2nnc3ccccc3c2=O)CC[C@H]1C(=O)c1ccc(OCCC2CCOCC2)cc1 — remaining binding (cell-free assay; competition with immobilised ligand; 1 µM): 100%
CN(C)c1ncc(F)c(-c2cnn3ncccc23)n1 — remaining binding (binding; 1 µM): 95%
COc1cnc(Nc2cccc(S(N)(=O)=O)c2)nc1N1CCN(c2ccccc2)CC1 — remaining binding (binding; competition with immobilised ligand; 1 µM): 90%
CNC(=O)c1ccc(Nc2ncc(C(F)(F)F)c(NCc3nccnc3N(C)S(C)(=O)=O)n2)cc1 — remaining binding (cell-free assay; competition with immobilised ligand; 0.1 µM): 100%
O=C(NCCCN1CCOCC1)c1ccc(Nc2nccc(-c3cc4ccccc4s3)n2)cc1 — remaining binding (binding; competition with immobilised ligand; 1 µM): 77%
C[C@H](c1ccc(F)cc1)N(Cc1cccc(C(=O)O)c1)C(=O)c1cnc2ccccc2c1 — remaining binding (cell-free assay; competition with immobilised ligand; 1 µM): 100%
C[C@@H]1CCN(c2nccc(-c3cnn4ncccc34)n2)C1 — remaining binding (binding; 1 µM): 75%
O=C(NCC1CCOCC1)c1n[nH]cc1NC(=O)c1c(F)cccc1F — remaining binding (binding; competition with immobilised ligand; 1 µM): 73%
COc1cnc(Nc2cccc(S(N)(=O)=O)c2)nc1N1CCN(c2ccccc2)C(=O)C1 — remaining binding (binding; competition with immobilised ligand; 1 µM): 100%
O=C(c1ccc(Nc2nccc(-c3cc4ccccc4s3)n2)cc1)N1CCC(N2CCCC2)CC1 — remaining binding (binding; competition with immobilised ligand; 1 µM): 100%
CN(C)c1nccc(-c2cnn3ncccc23)n1 — remaining binding (binding; 1 µM): 100%
COc1ncc2cc3ccccc3nc2c1C#N — remaining binding (cell-free assay; competition with immobilised ligand; 5 µM): 100%
Nc1ncc2c(n1)-c1c([nH]c3ccc(C#CC4CC4)cc13)CCCC2 — remaining binding (binding; competition with immobilised ligand; 1 µM): 86%
O=C(NCCCN1CCOCC1)c1ccc(Nc2ncc(Cl)c(-c3ccc(Cl)s3)n2)cc1 — remaining binding (binding; competition with immobilised ligand; 1 µM): 79%
COc1ccnn2ncc(-c3ccnc(N(C)C)n3)c12 — remaining binding (binding; 1 µM): 87%
C[C@@H](c1ccc(-n2cnc3c(N)ncnc32)cc1)N1CCc2nn(C)c(Cc3ccccc3)c2C1=O — remaining binding (binding; competition with immobilised ligand; 0.1 µM): 72%
N[C@H]1CCN(c2nccc(-c3cnn4ncccc34)n2)C1 — remaining binding (binding; 1 µM): 86%
Cc1cc(C)c(-n2ccn3nc(-c4cccnc4)cc23)cc1NC(=O)c1cc(C#N)cc(S(F)(F)(F)(F)F)c1 — remaining binding (cell-free assay; competition with immobilised ligand; 0.1 µM): 87%
Cc1cnn2ncc(-c3ccnc(N(C)C)n3)c2c1 — remaining binding (binding; 1 µM): 84%
O=C(N[C@H]1CCCCC/C=C\C2C[C@@]2(C(=O)O)NC(=O)[C@@H]2C[C@@H](Oc3ccncc3)CN2C1=O)OC1CCCC1 (stereo partly shown) — remaining binding (binding; competition with immobilised ligand; 1 µM): 75%
CC1CCCN1c1nccc(-c2cnn3ncccc23)n1 (stereo not shown) — remaining binding (binding; 1 µM): 100%
NS(=O)(=O)c1cc(NC(=O)Cc2ccccc2)ccc1Oc1cccc(Cl)c1 — remaining binding (cell-free assay; competition with immobilised ligand; 1 µM): 78%
